Drawing on ChEMBL document CHEMBL4261552, “4-Hydroxy-N-[3,5-bis(trifluoromethyl)phenyl]-1,2,5-thiadiazole-3-carboxamide: a novel inhibitor of the canonical NF-κB cascade” (Medchemcomm, 2017), this text covers Activity and IC50 for 1 molecule.

Assay [1] relates to MDA-MB-231. The experiment in a line: Inhibition of constitutively activated canonical NF-kB signaling pathway in human MDA-MB-231 cells assessed as residual activity at 10 uM after 24 hrs by luciferase reporter gene assay relative to control. The assay is classed as cell-based. The method in brief:
(§1)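 MDA-MB-231 cells (constitutive NF-κB) nucleofected with 3 µg of NF-κB-RE firefly luciferase plus TK-Renilla plasmids (10:1), then cultured 24 h. Compound added for a further 6 h or 24 h, without stimulus. Firefly/Renilla ratio expressed as % of DMSO-treated control; mean ± SD of three independent experiments.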
In general terms: Reporter assays use an easily measured gene product as a stand-in for the process of interest.

Assay [2] relates to MDA-MB-231. Briefly: Antiproliferative activity against human MDA-MB-231 cells assessed as DNA content after 72 hrs by Hoechst 33258 staining based fluorescence assay. In kind it is functional, cell-based. The following applies: MDA-MB-231, 72 h. A digest of the protocol: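 MDA-MB-231 cells (5 x 10³/well) grown in DMEM with 10% FBS and exposed to 0.001 - 200 µM compound or DMSO vehicle for 72 h. Cells were washed with PBS and lysed in 0.02% SDS in SSC buffer for 1 h at 37 °C. Hoechst 33258 (1 µg/mL) was then added and fluorescence read at ex 355/em 460 nm. IC50 taken by nonlinear regression; mean ± SD of three independent experiments.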

The target in assay [3] is T1, Inhibitor of nuclear factor kappa-B kinase subunit alpha (Homo sapiens, UniProt O15111).
T1 sequence (O15111 whole entry): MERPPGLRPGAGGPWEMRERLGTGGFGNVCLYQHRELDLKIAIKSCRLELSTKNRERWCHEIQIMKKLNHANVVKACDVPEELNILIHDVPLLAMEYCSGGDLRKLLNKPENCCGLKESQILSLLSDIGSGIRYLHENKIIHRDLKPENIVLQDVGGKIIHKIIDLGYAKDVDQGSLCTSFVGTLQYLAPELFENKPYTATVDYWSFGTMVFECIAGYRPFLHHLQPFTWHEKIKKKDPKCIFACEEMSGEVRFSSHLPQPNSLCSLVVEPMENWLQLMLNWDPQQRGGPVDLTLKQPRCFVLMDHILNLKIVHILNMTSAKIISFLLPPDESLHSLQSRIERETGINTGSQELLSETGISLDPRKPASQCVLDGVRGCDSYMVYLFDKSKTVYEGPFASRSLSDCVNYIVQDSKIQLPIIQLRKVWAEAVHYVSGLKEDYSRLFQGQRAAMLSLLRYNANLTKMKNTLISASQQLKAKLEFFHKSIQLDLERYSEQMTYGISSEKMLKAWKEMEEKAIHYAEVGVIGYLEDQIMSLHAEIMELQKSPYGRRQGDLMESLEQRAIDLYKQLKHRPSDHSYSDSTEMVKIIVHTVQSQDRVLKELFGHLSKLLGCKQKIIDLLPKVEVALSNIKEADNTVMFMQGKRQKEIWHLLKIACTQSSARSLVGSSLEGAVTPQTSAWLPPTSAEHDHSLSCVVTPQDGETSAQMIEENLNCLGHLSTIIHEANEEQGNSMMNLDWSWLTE
Briefly: Inhibition of human IKKalpha using ERLLDDRHDSGLDSMKDEE as substrate after 60 mins in presence of ATP by ADP-Glo kinase assay. On the technique in general: In ADP-Glo the light output rises with the ADP produced.

Assay [4] concerns the target T2, Inhibitor of nuclear factor kappa-B kinase subunit epsilon (Homo sapiens, UniProt Q14164).
T2 sequence (Q14164 whole entry): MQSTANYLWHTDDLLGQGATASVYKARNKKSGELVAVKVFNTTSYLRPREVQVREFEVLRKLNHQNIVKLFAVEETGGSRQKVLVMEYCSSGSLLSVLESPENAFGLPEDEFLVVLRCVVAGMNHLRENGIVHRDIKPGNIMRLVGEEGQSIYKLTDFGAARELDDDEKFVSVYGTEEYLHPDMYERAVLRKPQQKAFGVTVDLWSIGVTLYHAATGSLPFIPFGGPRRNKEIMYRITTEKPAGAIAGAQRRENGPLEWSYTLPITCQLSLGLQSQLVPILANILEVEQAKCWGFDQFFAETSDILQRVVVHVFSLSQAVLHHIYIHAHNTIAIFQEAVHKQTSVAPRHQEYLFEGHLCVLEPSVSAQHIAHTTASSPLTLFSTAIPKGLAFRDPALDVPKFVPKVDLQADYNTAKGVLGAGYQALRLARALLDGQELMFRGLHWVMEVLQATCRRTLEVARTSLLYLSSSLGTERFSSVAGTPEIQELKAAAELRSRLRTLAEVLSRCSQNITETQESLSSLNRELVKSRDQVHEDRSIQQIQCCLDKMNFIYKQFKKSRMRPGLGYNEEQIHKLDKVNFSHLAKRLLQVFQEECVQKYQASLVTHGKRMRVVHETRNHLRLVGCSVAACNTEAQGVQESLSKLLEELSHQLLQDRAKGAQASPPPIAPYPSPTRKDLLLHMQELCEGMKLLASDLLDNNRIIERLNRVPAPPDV
The experiment in a line: Inhibition of human IKKepsilon using ERLLDDRHDSGLDSMKDEE as substrate after 60 mins in presence of ATP by ADP-Glo kinase assay.

In assay [5] the target is Mitogen-activated protein kinase kinase kinase 14 (Homo sapiens, UniProt Q99558). The experiment in a line: Inhibition of human NIK using AKDVDQGSLCTSFVGTLQY as substrate after 60 mins in presence of ATP by ADP-Glo kinase assay.
In assay [6] the target is T3, Inhibitor of nuclear factor kappa-B kinase subunit beta (Homo sapiens, UniProt O14920).
T3 sequence (O14920 whole entry): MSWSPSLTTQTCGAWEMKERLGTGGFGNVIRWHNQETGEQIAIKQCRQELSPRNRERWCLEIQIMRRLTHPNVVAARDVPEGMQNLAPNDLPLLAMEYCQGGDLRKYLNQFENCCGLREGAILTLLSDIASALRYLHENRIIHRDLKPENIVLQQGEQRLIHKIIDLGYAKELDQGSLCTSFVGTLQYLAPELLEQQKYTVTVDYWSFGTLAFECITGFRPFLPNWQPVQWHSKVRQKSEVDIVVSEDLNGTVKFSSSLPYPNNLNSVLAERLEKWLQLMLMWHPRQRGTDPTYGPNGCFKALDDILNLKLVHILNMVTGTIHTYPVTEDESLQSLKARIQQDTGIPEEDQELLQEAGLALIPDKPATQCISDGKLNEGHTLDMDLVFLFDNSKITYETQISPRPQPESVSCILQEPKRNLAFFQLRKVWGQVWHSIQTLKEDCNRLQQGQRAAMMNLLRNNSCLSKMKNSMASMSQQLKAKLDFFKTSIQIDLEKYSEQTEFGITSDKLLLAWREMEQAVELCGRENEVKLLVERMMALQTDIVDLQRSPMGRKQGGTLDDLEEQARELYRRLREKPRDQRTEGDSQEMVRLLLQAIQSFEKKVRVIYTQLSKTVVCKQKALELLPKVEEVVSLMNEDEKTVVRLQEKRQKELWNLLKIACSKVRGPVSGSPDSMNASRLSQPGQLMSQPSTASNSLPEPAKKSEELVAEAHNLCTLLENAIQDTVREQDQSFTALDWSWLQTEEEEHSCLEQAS
The experiment in a line: Inhibition of IKK-beta in human Jurkat cells assessed as reduction in TNFalpha-stimulated IkBalpha degradation preincubated for 60 mins followed by TNFalpha stimulation for 20 mins by immunoblot analysis. In kind it is cell-based. (In western blotting, separated proteins are transferred to a membrane and probed.)

In assay [7] the target is T3, Inhibitor of nuclear factor kappa-B kinase subunit beta. The experiment in a line: Inhibition of human IKKbeta using ERLLDDRHDSGLDSMKDEE as substrate after 60 mins in presence of ATP by ADP-Glo kinase assay.
Assay [8] has as its system Jurkat. Briefly: Inhibition of TNFalpha-activated canonical NF-kB signaling pathway in human Jurkat cells assessed as residual activity at 1 uM after 6 hrs by luciferase reporter gene assay relative to control. The assay is classed as cell-based. The method in brief: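 Jurkat cells nucleofected with 3 µg of NF-κB-RE firefly luciferase and TK-Renilla plasmids (10:1), then cultured 24 h at 37 °C. Compound added for a further 6 h, with TNFα in the last 20 min. Firefly luminescence normalized to Renilla and expressed as % of DMSO+TNFα control; mean ± SD of three experiments.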

Assay [9] deals with MDA-MB-231. The experiment in a line: Inhibition of constitutively activated canonical NF-kB signaling pathway in human MDA-MB-231 cells assessed as residual activity at 10 uM after 6 hrs by luciferase reporter gene assay relative to control. The assay is classed as cell-based. A digest of the protocol: as §1
Assay [10] has as its system MDA-MB-231. Briefly: Cytotoxicity against human MDA-MB-231 cells after 72 hrs by CellTox green assay. The assay is classed as cell-based. The following applies: MDA-MB-231, 72 h. The method in brief: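 MDA-MB-231 cells (5×10^3/well) exposed to 0.001 - 100 µM compound or DMSO vehicle for 72 h. Membrane-integrity loss read by CellTox green fluorescence. IC50 taken by nonlinear regression; mean ± SD of three independent experiments.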

Sequence of Mitogen-activated protein kinase kinase kinase 14 (Q99558 whole entry): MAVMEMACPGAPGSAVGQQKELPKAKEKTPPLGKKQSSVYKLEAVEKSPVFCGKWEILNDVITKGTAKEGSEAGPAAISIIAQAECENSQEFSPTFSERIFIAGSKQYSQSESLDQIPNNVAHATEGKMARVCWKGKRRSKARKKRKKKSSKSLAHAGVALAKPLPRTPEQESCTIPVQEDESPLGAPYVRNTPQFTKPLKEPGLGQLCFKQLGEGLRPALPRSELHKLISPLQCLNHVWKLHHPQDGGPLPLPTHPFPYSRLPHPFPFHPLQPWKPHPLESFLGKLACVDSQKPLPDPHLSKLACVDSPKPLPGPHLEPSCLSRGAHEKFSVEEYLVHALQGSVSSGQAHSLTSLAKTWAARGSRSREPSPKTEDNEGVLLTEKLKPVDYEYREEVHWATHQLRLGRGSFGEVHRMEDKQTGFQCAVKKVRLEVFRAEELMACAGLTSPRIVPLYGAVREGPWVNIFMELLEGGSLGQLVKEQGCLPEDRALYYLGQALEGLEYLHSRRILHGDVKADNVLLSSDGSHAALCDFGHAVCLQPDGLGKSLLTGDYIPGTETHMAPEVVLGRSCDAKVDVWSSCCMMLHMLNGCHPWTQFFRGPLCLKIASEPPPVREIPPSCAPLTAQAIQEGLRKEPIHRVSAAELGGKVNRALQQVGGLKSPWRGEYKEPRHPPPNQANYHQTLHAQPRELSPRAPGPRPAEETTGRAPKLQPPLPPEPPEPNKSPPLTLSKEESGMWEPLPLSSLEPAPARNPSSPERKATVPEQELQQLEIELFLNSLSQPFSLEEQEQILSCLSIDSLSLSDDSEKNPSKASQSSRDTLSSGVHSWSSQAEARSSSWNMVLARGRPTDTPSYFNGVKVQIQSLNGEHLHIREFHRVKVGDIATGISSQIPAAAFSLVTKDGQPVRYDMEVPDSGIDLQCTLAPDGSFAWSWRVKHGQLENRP

For `O=C(Nc1cc(Cl)cc2c1[nH]c1cnccc12)c1cccnc1`, the Activity stood at 8.67% in [1], 38.1% in [8] and 19.5% in assay [9]. Further, the IC50 in [2] was 900 nM; in assay [3], greater than 100000 nM; in assay [4], greater than 100000 nM; in [5] it was greater than 100000 nM; in assay [6] it was 186 nM; in [7] it was 87 nM. In assay [10], this molecule had an IC50 greater than 100000 nM.

For orientation: IC50 means the concentration at which inhibition is half-maximal.
